Laboratory results reported in paper PMC11381611 (Heliyon, 2024).
Structures can show the parent of a compound that is named as a salt.

Experiments:
[1] = assay type: in vivo; conditions: rat, plasma, po, 10.39 g/kg/day
[2] = test system: Adr-induced arrhythmias; assay: Adr-induced arrhythmia in rats, electrocardiography; assay type: in vivo, rat; conditions: prophylactic administration, rats with Adr-induced arrhythmia; Fig. 5
Method in brief: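 Rats (8 per group) got test compound intragastrically once daily for 14 days (5.19, 10.39 or 20.77 g/kg/d), metoprolol tartrate […], or saline 5 mL/kg/d. 30 min after the last dose, rats were anaesthetised i.p. with 0.6 % nembutal (30 mg/kg) and lead II ECG recorded at 50 mm/s. Adrenaline was given by tail vein as cumulative boluses (8, 16, 32, 64, 128) at 10-min intervals or until death. Read-outs were QRS duration and QTc = QT/√RR, as mean ± s.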

SMILES: O=c1c(-c2ccc(O)cc2)coc2c([C@@H]3O[C@H](CO)[C@@H](O)[C@H](O)[C@H]3O)c(O)ccc12 [puerarin]
- AUC(0-inf) [1]: 615 ± 87.4 ng·h/mL
- AUC(0-t) [1]: 603 ± 69.4 ng·h/mL
- Cmax [1]: 145 ± 17 ng/mL
- MRT inf [1]: 4.76 ± 1.55 h
- MRT last [1]: 4.19 ± 0.83 h
- half-life [1]: 7.06 ± 4.39 h

SMILES: O=C1C[C@@H](c2ccc(O[C@@H]3O[C@H](CO)[C@@H](O)[C@H](O)[C@H]3O)cc2)Oc2cc(O)ccc21 [liquiritin]
- AUC(0-inf) [1]: 747 ± 83.6 ng·h/mL
- AUC(0-t) [1]: 708 ± 49.2 ng·h/mL
- Cmax [1]: 142 ± 8.69 ng/mL
- MRT inf [1]: 10.7 ± 5.65 h
- MRT last [1]: 6.75 ± 0.84 h
- half-life [1]: 7.14 ± 2.06 h

SMILES: COCCc1ccc(OCC(O)CNC(C)C)cc1 (centres unmarked) [Meto, metoprolol tartrate]
- QRS interval [2]: no significant effect
- QTc interval [2]: shortened

SMILES: COc1cc2c(cc1OC)[C@@H]1Cc3ccc(OC)c(OC)c3CN1CC2 [tetrahydropalmatine]
- AUC(0-inf) [1]: 881 ± 47.2 ng·h/mL
- AUC(0-t) [1]: 849 ± 54.3 ng·h/mL
- Cmax [1]: 421 ± 97.7 ng/mL
- MRT inf [1]: 3.66 ± 0.54 h
- MRT last [1]: 2.91 ± 0.54 h
- half-life [1]: 3.26 ± 1.13 h

SMILES: C[n+]1cccc(C(=O)[O-])c1 [trigonelline]
- AUC(0-inf) [1]: 3890 ± 60.4 ng·h/mL
- AUC(0-t) [1]: 3860 ± 46.4 ng·h/mL
- Cmax [1]: 1170 ± 39.8 ng/mL
- MRT inf [1]: 4.53 ± 0.33 h
- MRT last [1]: 4.18 ± 0.19 h
- half-life [1]: 2.58 ± 0.24 h

SMILES: O=C(O)/C=C/c1ccccc1 [cinnamic acid]
- AUC(0-inf) [1]: 7693 ± 68.4 ng·h/mL
- AUC(0-t) [1]: 2010 ± 73.3 ng·h/mL
- Cmax [1]: 800 ± 142 ng/mL
- MRT inf [1]: 2.48 ± 2.81 h
- MRT last [1]: 2.64 ± 1.31 h
- half-life [1]: 4.78 ± 1.67 h

SMILES: COc1ccc2cc3[n+](cc2c1OC)CCc1cc2c(cc1-3)OCO2 [berberine]
- AUC(0-inf) [1]: 162 ± 12.8 ng·h/mL
- AUC(0-t) [1]: 91.1 ± 52.9 ng·h/mL
- Cmax [1]: 30.9 ± 28.6 ng/mL
- MRT inf [1]: 14.7 ± 7.88 h
- MRT last [1]: 4.26 ± 0.61 h
- half-life [1]: 11.9 ± 5 h

SMILES: COc1ccc(-c2cc(=O)c3c(OC)c(OC)c(OC)c(OC)c3o2)cc1OC [nobiletin]
- AUC(0-inf) [1]: 9921 ± 87.6 ng·h/mL
- AUC(0-t) [1]: 9892 ± 40.7 ng·h/mL
- Cmax [1]: 2869 ± 22.6 ng/mL
- MRT inf [1]: 3.28 ± 0.19 h
- MRT last [1]: 3.24 ± 0.11 h
- half-life [1]: 6.32 ± 0.89 h
